We go through seven compounds from PubChem BioAssay.

A short description of experiment [1]: inhibitors of TNFa-induced NFkB p65 translocation, primary screen, imaging, HUVEC, MLSMR starter and 10KST1 sets (AID 438;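 active = inhibition above 20% together with a positive visual image hit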;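 also: compound added about 3h40 before a 20 min TNFalpha stimulation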;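 as to inhibition: signal is the nuclear over cytoplasmic p65 intensity ratio per well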). The note with it: HUVEC TNFa-induced p65 nuclear translocation; cell count: measured here: nuclei count (cytotoxicity indicator), at 2.08 µM; inhibition: at 2 µM, stronger effect = higher value, 0% TNFa-plus-vehicle, 100% no-TNFa wells.
Experiment [2] in a line: endothelial E-selectin expression blockers – imaging, HUVEC, immunofluorescence, MLSMR starter and 10KST1 sets, primary screen (AID 487;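 active = visually confirmed hit in the image check and inhibition above 20%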;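 as to inhibition: signal is fraction of cell area covered by stained E-selectin grains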;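 as to nuclei count: 100% = median nuclei count of all wells on the same plate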). The settings on record: HUVEC TNFalpha-induced E-selectin immunofluorescence imaging, at 2 µM; inhibition: stronger effect = higher value; nuclei count: measured here: cell number, toxicity.
A short description of experiment [3]: Primary imaging screen for DUSP6 inhibitors that restore phospho-Erk in transfected HeLa cells, chemical complementation (AID 609;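 active = compounds giving at least 50% inhibition in the cell-based MKP-3 phosphatase rescue imaging test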;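 as to inhibition: phospho-Erk level distribution per well compared with pooled transfected vehicle control wells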). The settings on record: HeLa MKP-3 transfected, phospho-Erk imaging KS statistic, at 10 µM, cells stimulated with TPA for 15 min.
The target of experiment [4] is Dual specificity protein phosphatase 6 (Homo sapiens) (UniProt Q16828). Described as above. The settings on record: HeLa MKP-3 transfected, phospho-Erk imaging KS statistic; at 10 µM; stronger effect = higher value; cells stimulated with TPA for 15 min.
For experiment [5], the target named is Voltage-gated potassium channel subunit beta-2 (Rattus norvegicus) (UniProt P62483). Put plainly: inhibitors of rat Kvbeta2 reductase activity – biochemical, NADPH fluorescence, primary screen (AID 622;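 active = fluorescence slope higher than the sample average by over 3 SD, cut at about -0.22 in these data, passing the limit was not always enough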;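 also: slope of raw intensity against log time taken from 70 to 1610 s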). The note with it: recombinant KvBeta, 4-cyanobenzaldehyde reduction, at 10 µM, stronger effect = higher value.
For experiment [6] the target is unchanged. Put plainly: enhancers of rat Kvbeta2 NADPH turnover – biochemical, NADPH fluorescence, primary screen (AID 623).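 Also: fluorescence intensity change per second fitted from 20 to 320 s.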 The settings on record: Recombinant KvBeta, NADPH fluorescence decrease slope, 10 min; at 10 µM; stronger effect = lower value.
In experiment [7] the target is Alpha-2C adrenergic receptor (Homo sapiens) (UniProt P18825). Put plainly: compounds altering alpha2C-coupled GIRK flux – cell-based, HEK293 alpha2C/GIRK1/2, thallium flux, primary screen (AID 624;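 active = fluorescence slope after compound addition differing from the mean of all screened samples at 99.7% confidence, in either direction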;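 also: slope of fluorescence ratio to pre-addition baseline per second over 15 to 24 s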). The note with it: thallium flux BTC fluorescence, at 10 µM, actives lie on both sides.
The nature of experiment [8]: inhibitors of larval lipid processing in zebrafish, primary screen, whole organism, PED6 fluorescence, gall bladder and intestine (AID 686;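 active = a full or partial loss of lipid-probe fluorescence in the fish gall bladder, intestine or both, judged by eye; inactive = no fluorescence loss, or compound toxic to the fish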;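 also: larvae 5 to 7 days old with five fish per well; signal comes from phospholipase A2 cleavage of quenched PED6 carried via bile; overnight exposure to compound and PED6 before scoring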). The note with it: Zebrafish larvae PED6 lipid processing, fluorescence scoring; screened at 20 µM (by protocol). The procedure, abridged: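 Also added: quenched phospholipase substrate PED6, 100 nM final, ingested by larvae; System: zebrafish larvae, 5-7 d; Quantity: 5 larvae per well; Compound: 20 µM single dose; Schedule: overnight compound and PED6 incubation; Read-out: visual per-well fluorescence inhibition score; Measured by: By-eye fluorescence microscopy; Medium: E3.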

The nature of experiment [9]: loss of swimming-algae plug formation – whole organism, Chlamydomonas reinhardtii, WT vs cilia-less mutant, absorbance, 96-well, primary screen (AID 463189;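 active = inhibition at or above 50% relative to wild type and mutant plate controls; inactive = inhibition below 50%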;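 also: 0% = wild type cc124 cells in DMSO and 100% = ciliumless bld1 mutant cells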). The note with it: Chlamydomonas reinhardtii gravitaxis, OD600 absorbance, 2 days; at 10 µM; stronger effect = higher value.
Setting [10] is: measured here: cell density z-score.
The mark [11] stands for this setting: measured here: nuclear c-Myc green intensity z-score.
Setting [12] is: measured here: nuclear pErk red intensity z-score, stronger effect = higher value.

Calls of active or inactive are those of the source.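 The calls were made as follows, unless noted: active = NADPH fluorescence slope more negative than the mean of all samples by about 3 SD, 99.7% confidence; inactive = the rest.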

Sequence of Voltage-gated potassium channel subunit beta-2 (Rattus norvegicus) (P62483 whole entry, looked up): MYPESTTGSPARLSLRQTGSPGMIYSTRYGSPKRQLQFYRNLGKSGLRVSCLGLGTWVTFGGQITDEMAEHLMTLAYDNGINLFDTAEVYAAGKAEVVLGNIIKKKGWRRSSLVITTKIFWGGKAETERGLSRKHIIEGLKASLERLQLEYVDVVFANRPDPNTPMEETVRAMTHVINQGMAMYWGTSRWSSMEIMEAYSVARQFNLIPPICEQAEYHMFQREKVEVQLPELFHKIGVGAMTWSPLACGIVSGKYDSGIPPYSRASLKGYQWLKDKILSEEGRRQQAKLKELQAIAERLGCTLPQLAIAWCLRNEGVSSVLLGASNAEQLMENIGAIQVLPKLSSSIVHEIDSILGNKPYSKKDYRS
Sequence of Alpha-2C adrenergic receptor (Homo sapiens) (P18825 whole entry, looked up): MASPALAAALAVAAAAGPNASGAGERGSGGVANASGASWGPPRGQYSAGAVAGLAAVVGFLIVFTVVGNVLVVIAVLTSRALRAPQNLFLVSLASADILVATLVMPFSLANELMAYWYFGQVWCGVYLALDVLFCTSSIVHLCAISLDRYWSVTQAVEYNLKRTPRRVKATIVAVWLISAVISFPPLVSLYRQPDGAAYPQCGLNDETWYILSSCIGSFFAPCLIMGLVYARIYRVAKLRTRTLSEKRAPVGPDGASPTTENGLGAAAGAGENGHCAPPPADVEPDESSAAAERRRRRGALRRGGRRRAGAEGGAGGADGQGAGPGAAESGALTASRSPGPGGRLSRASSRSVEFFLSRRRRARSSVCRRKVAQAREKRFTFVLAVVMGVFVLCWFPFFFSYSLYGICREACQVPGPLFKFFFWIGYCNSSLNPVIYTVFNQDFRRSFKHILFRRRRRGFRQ
Sequence of Dual specificity protein phosphatase 6 (Homo sapiens) (Q16828 whole entry, looked up): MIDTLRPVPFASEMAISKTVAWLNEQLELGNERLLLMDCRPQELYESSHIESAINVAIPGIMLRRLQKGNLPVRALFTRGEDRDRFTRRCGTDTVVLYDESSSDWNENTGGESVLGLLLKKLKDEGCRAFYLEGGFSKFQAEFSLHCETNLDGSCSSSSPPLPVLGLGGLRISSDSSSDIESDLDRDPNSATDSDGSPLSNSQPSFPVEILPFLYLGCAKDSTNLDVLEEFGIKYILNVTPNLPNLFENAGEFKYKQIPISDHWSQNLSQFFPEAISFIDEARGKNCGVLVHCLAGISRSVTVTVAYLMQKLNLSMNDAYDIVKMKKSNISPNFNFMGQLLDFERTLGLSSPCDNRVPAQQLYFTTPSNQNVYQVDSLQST

As to `Cn1c(=NCC(O)COc2ccccc2)sc2ccccc21` (stereo unspecified), in experiment [1], the cell count was 482. Moreover, the inhibition in experiment [1] was 7.1% (inactive); in experiment [2], -85.2% (inactive); in experiment [4], -8.95% (inactive); in experiment [9], 16.2% (inactive). Besides, the nuclei count in [2] worked out at 167%. The z-score in [3] (setting [10]) was 0.424; in [3] (setting [11]) it was -0.57; in experiment [3] (setting [12]), 0.805. In addition, the fluorescence slope in experiment [5] is -0.367 (inactive). For the same compound, the NADPH fluorescence slope in [6] was -3.8e-05 (inactive). In addition, the slope in [7] was 0.00465 (inactive). Also, in experiment [8], the outcome was inactive.
Regarding `Clc1ccc(-c2nnc3sc(Cc4cccs4)nn23)c(Cl)c1`, in [1], the cell count is 664. Also, the inhibition in experiment [1] is 0.3% (inactive); in experiment [2] it was -136% (inactive); in experiment [4], -9.66% (inactive); in [9], 37.7% (inactive). In experiment [2], this compound returned a nuclei count of 169%. Besides, the z-score in experiment [3] (setting [10]) is 0.203; in [3] (setting [11]) it was 0.587; in [3] (setting [12]), -0.53. For the same compound, the fluorescence slope in experiment [5] is -0.43 (inactive). Besides, the NADPH fluorescence slope in experiment [6] is -0.00015 (inactive). In experiment [7], the slope is 0.00477 (inactive). Besides, in experiment [8], the call was inactive.
`COC(=O)Cn1cc(C(=O)OC)cc(Br)c1=O`: the cell count in [1] stood at 507. Besides, the inhibition in experiment [1] is -0.8% (inactive); in experiment [2] it was -135% (inactive); in experiment [4], -8.76% (inactive); in experiment [9] it was -6.78% (inactive). The compound further showed a nuclei count in experiment [2] of 136%. Moreover, the z-score in experiment [3] (setting [10]) was 0.966; in experiment [3] (setting [11]) it was 0.177; in experiment [3] (setting [12]), 0.211. Also, the fluorescence slope in experiment [5] was -0.539 (inactive). Also, the NADPH fluorescence slope in experiment [6] was -3.3e-05 (inactive). Moreover, the slope in [7] was 0.00509 (inactive). In addition, the compound was called inactive in experiment [8].
As for `O=C(O)C1CSC(CCc2ccccc2)N1` (stereo unspecified), the cell count in experiment [1] stood at 633. Besides, the inhibition is -7.7% (inactive) in experiment [1], -34.8% (inactive) in [2], 7.83% (inactive) in [4] and 8.25% (inactive) in experiment [9]. This compound gave a nuclei count in [2] of 140%. In addition, the results for the z-score in [3] (setting [10]), in experiment [3] (setting [11]) and in [3] (setting [12]) were -0.486, 0.112 and 1.29, respectively. The fluorescence slope in experiment [5] was -0.459 (inactive). Moreover, in experiment [6], the NADPH fluorescence slope was -0.000276 (inactive). For the same compound, in [7], the slope was 0.00538 (inactive). The outcome in experiment [8] was inactive.
Take `CC(=O)Nc1cc2c(cc1Br)OCCO2`: the cell count in experiment [1] turned out to be 524. Besides, the inhibition in [1] is -18.7% (inactive); in [2] it was -80.8% (inactive); in experiment [4] it was 16.1% (inactive); in experiment [9], 33.1% (inactive). The nuclei count in [2] stood at 169%. Further, the results for the z-score in [3] (setting [10]), in experiment [3] (setting [11]) and in experiment [3] (setting [12]) were -0.0183, 1.62 and -0.826, respectively. Moreover, in experiment [5], the fluorescence slope was -0.519 (inactive). The NADPH fluorescence slope in experiment [6] was -3.4e-05 (inactive). Also, the slope in experiment [7] is 0.00516 (inactive). In [8], the compound was classed as inactive.
As for `N#CC(C(=O)NC1CCCCC1)c1nc2ccccc2nc1N1CCN(c2ccccc2F)CC1` (stereo unspecified), the cell count in experiment [1] amounted to 449. For the same compound, the inhibition is 6.9% (inactive) in experiment [1], -71.6% (inactive) in [2], 7.83% (inactive) in experiment [4] and 1.07% (inactive) in experiment [9]. Also, the nuclei count in experiment [2] is 150%. Besides, the z-score in experiment [3] (setting [10]) was 0.949; in experiment [3] (setting [11]), -0.507; in experiment [3] (setting [12]) it was 0.00921. The fluorescence slope in experiment [5] is -0.432 (inactive). Moreover, the NADPH fluorescence slope in experiment [6] was -1.4e-05 (inactive). In experiment [7], the slope is 0.00608 (inactive). In [8], the outcome was inactive.
Turning to `COC(=O)c1[nH]c2cc(OC)ccc2c1NC(=O)CCN1CCCC(C)(C)C1`, the cell count in [1] was found to be 350. Also, the inhibition in experiment [1] was -5.3% (inactive); in [2], -2.2% (inactive); in experiment [4], 7.42% (inactive); in experiment [9] it was -7.62% (inactive). The nuclei count in [2] turned out to be 153%. For the same compound, the z-score is -0.606 in experiment [3] (setting [10]), -0.827 in experiment [3] (setting [11]) and 0.954 in [3] (setting [12]). In addition, the fluorescence slope in experiment [5] was -0.44 (inactive). Besides, the NADPH fluorescence slope in [6] is -0.00014 (inactive). Also, the slope in [7] was 0.00716 (inactive). Also, in experiment [8], the compound was called inactive.

In general, inhibition refers to the change of the read-out against control, counted positive when it falls.
